According to ChEMBL document CHEMBL1955840, “Proteasome inhibitors for cancer therapy” (Bioorg Med Chem, 2012):

Columns and labels:
[1] = Inhibition of chymotrypsin-like activity of human liver 20S proteasome assessed as release of AMC using Suc-LLVY-AMC fluorogenic substrate after 15 mins preincubation measured every 1.5 mins for 20 mins by fluorescence analysis
Outline: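 Proteasome partially purified from postmortem human liver, 6.7 µg/mL final, in 20 mM Tris–Cl pH 7.5, 0.04% SDS, 5% DMSO; activated by 15 min preincubation at 27 °C. Suc-LLVY-AMC added to 100 µM; AMC fluorescence (ex 360/em 460 nm) read every 1.5 min for 20 min at 27 °C. Rates per inhibitor concentration; IC50 by non-linear regression; mean S.D., n = 3–6.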

Chymotrypsinogen A = Chymotrypsinogen A (Bos taurus, UniProt P00766); test: Inhibition of bovine alpha-chymotrypsin
[2] = Antitumor activity against rat AT2 cells assessed as cell viability; type: functional, cell-based
Outline: (§1)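 Tumor cell viability IC50 values; averages of two independent experiments, each performed in triplicate.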

[3] = system: Lewis lung carcinoma cell line; test: Antitumor activity against mouse LLC cells assessed as cell viability; type: functional, cell-based; outline: as §1
SK-MEL-5 = test: Antitumor activity against human SK-MEL-5 cells assessed as cell viability; type: functional, cell-based; outline: as §1
[4] = Inhibition of chymotrypsin-like activity of 20S proteasome in human MOLT4 cells assessed as release of AFC using MeOSuc-Phe-Leu-Phe-AFC substrate after 15 mins measured every 1.5 mins for 20 mins by fluorescence analysis; type: cell-based; conditions: MOLT-4
Outline: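 Molt-4 human T-cell leukemia cells washed, resuspended at 6 × 10⁶ cells/mL in HEPES-buffered saline (pH 7.0) with KCl, NaCl, glucose, MgSO₄ and Na pyruvate. Fluorogenic AFC substrate at 100 µM, 0.6% DMSO final; incubated at 37 °C; AFC fluorescence (ex 420/em 490 nm) read every 1.5 min for 20 min. IC50 reported as mean S.D., n = 3–6.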

MCF7 = test: Antitumor activity against human MCF7 cells assessed as cell viability; type: functional, cell-based; outline: as §1
[5] = target: Chymotrypsinogen A (Bos taurus) (UniProt P00766); test: Inhibition of bovine alpha-chymotrypsin at 10 uM
Outline: (§2)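 Percent inhibition measured at a single 10 µM concentration; averages of two independent experiments, each run in triplicate.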

MOLT-4 = test: Ratio of IC50 for chymotrypsin-like activity of 20S proteasome in human MOLT4 cells to IC50 for chymotrypsin-like activity of human liver 20S proteasome in cell-free assay; type: cell-based
Outline: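 Cell-permeability index: IC50 against chymotrypsin-like activity in intact Molt-4 cells divided by IC50 against isolated human liver 20S proteasome, both from fluorogenic substrate cleavage assays.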

[6] = Inhibition of trypsin-like activity of 20S proteasome at 10 uM; outline: as §2
OVCAR-3 = test: Antitumor activity against human OVCAR3 cells assessed as cell viability; type: functional, cell-based; outline: as §1
PANC-1 = test: Antitumor activity against human PANC1 cells assessed as cell viability; type: functional, cell-based; outline: as §1
[7] = target: T1, Calpain-1 catalytic subunit (Homo sapiens) (UniProt P07384); test: Inhibition of human calpain 1 at 10 uM; outline: as §2
T1 sequence (whole entry): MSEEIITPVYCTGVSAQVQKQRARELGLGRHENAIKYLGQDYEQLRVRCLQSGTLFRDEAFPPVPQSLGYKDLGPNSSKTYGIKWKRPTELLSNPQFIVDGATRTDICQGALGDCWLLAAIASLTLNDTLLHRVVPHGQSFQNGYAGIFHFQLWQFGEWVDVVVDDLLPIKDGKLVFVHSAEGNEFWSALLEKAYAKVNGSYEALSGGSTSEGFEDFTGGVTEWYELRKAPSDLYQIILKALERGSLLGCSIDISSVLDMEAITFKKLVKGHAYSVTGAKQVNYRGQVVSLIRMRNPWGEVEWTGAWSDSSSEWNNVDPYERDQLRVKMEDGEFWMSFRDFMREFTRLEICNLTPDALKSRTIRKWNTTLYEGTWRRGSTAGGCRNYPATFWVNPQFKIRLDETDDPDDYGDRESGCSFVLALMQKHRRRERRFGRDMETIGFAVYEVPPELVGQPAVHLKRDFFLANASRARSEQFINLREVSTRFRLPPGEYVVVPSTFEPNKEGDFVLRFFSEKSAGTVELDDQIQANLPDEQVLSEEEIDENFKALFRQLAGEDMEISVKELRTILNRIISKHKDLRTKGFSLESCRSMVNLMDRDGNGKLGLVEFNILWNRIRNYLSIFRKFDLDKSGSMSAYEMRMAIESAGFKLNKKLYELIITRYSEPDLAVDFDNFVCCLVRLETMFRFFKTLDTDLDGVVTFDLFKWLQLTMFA

DU-145 = test: Antitumor activity against human DU145 cells assessed as cell viability; type: functional, cell-based; outline: as §1

SMILES | IC50 [1] [µM] | IC50 (Chymotrypsinogen A) [µM] | IC50 [4] [µM] | inhibition [5] [%] | Ratio IC50 (MOLT-4) | inhibition [6] [%] | inhibition [7] [%] | also measured
CC(C)C[C@@H](C=O)NC(=O)[C@H](CCCN/C(N)=N/[N+](=O)[O-])NC(=O)C(CCCCCCCCN1C(=O)c2ccccc2C1=O)C1CCCC1 (stereo not given in full) | 0.002 | – | – | – | – | – | – | –
CC(C)C[C@@H](C=O)NC(=O)[C@H](CCCN/C(N)=N/[N+](=O)[O-])NC(=O)C(CCCCCCCCC#N)C1CCCC1 (stereo not given in full) | 0.006 | – | – | – | – | – | – | –
CC(C)C[C@H](NC(=O)[C@H](CCCN/C(N)=N/[N+](=O)[O-])NC(=O)C(CCCCCCCCC#N)C1CCCC1)C(=O)C(=O)NCCNS(=O)(=O)c1ccccc1 (stereo not given in full) | 0.001 | – | – | – | – | – | – | –
CC(C)C[C@H](NC(=O)[C@H](CCCN/C(N)=N/[N+](=O)[O-])NC(=O)C(CCCCCCCCC#N)C1CCCC1)B1OC(C)(C)C(C)(C)O1 (stereo not given in full) | 0.006 | – | – | – | – | – | – | –
CC(C)C[C@H](NC(=O)[C@H](CCCN=C(N)N[N+](=O)[O-])NC(=O)C(CCCCCCCCC#N)C1CCCC1)B1O[C@@H]2[C@@H]3C[C@H](C[C@]2(C)O1)C3(C)C (mixture of isomers) | – | > 10 | – | – | – | – | – | –
CC(C)C[C@H](NC(=O)[C@H](CCCN/C(N)=N/[N+](=O)[O-])NC(=O)C(CCCCCCCCC#N)C1CCCC1)B1O[C@@H]2[C@@H]3C[C@H](C[C@]2(C)O1)C3(C)C (mixture of isomers) | 0.0035 | – | 0.24 | 24 | 69 | 0 | 2 | IC50 [2]: > 1 µM; IC50 [3]: 0.585 µM; IC50 (SK-MEL-5): 0.085 µM; IC50 (MCF7): 0.425 µM; IC50 (OVCAR-3): 0.069 µM; IC50 (PANC-1): 0.283 µM; IC50 (DU-145): 0.293 µM
CC(C)C[C@H](NC(=O)[C@H](CCCN/C(N)=N/[N+](=O)[O-])NC(=O)C(CCCCCCCCN1C(=O)c2ccccc2C1=O)C1CCCC1)B1O[C@@H]2[C@@H]3C[C@H](C[C@]2(C)O1)C3(C)C (mixture of isomers) | 0.0035 | > 10 | 0.07 | 30 | 20 | 20 | 11 | IC50 [2]: > 1 µM; IC50 [3]: 0.513 µM; IC50 (SK-MEL-5): 0.082 µM; IC50 (MCF7): 0.292 µM; IC50 (OVCAR-3): 0.029 µM; IC50 (PANC-1): 0.184 µM; IC50 (DU-145): 0.167 µM
CC(C)C[C@H](NC(=O)[C@H](CCCN/C(N)=N/[N+](=O)[O-])NC(=O)C(CCCCCCCCC#N)C1CCCC1)B(O)O (mixture of isomers) | 0.0087 | – | 7.34 | 30 | 840 | 5 | – | –
CC(C)C[C@H](NC(=O)[C@H](CCCNC(=N)N[N+](=O)[O-])NC(=O)C(CCCCCCCCC#N)C1CCCC1)B(O)O (mixture of isomers) | – | > 10 | – | – | – | – | – | –
CC(C)C[C@H](NC(=O)[C@H](CCCN/C(N)=N/[N+](=O)[O-])NC(=O)C(CCCCCCCCN1C(=O)c2ccccc2C1=O)C1CCCC1)B(O)O (mixture of isomers) | 0.0041 | > 10 | 2.83 | 2 | 690 | 24 | 0 | –
